Here are results for 16 molecules from ChEMBL document CHEMBL1221323, “Iodination of verapamil for a stronger induction of death, through GSH efflux, of cancer cells overexpressing MRP1” (Bioorg Med Chem, 2010).

One may read the IC50 as the concentration at which inhibition is half-maximal. Low readings indicate greater potency in that assay, high ones weaker potency in that assay.

Data set [1] concerns BHK-21. Description: Cytotoxicity against hamster BHK21 cells after 96 hrs by MTT assay. The data set is classed as functional, cell-based. Conditions: Mesocricetus auratus, BHK-21, 96 h; call rule not given here. Put shortly: (§1)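 Cells plated at 1.0 × 10⁴/well and grown 17 h, then exposed to compound diluted in complete medium (0.5% DMSO) for 96 h at 37 °C, 5% CO₂. MTT at 0.5 mg/mL added for 4 h, dye removed, formazan dissolved in isopropanol, absorbance read at 570 nm. IC50 taken from sigmoidal fits of triplicate dose–response curves.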

In data set [2] the test system is BHK-21. As to the kind of experiment: Cytotoxicity against hamster BHK21 cells expressing MRP1 after 96 hrs by MTT assay. The data set is classed as functional, cell-based. The following applies: Mesocricetus auratus, BHK-21, 96 h. Put shortly:
as §1
In general terms: Formazan colour is commonly taken as a measure of viable cells.

For data set [3], the target named is T1, Multidrug resistance-associated protein 1 (Homo sapiens, UniProt P33527). Description: Inhibition of MRP1 expressed in hamster BHK21 cells assessed as reduction of GSH efflux at 5 uM after up to 50 to 60 mins. The data set is classed as cell-based. Conditions: bhk-21, 5 µM. An outline of the steps:
(§2)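 Cells from the MRP1-transfected BHK-21 line (kept under methotrexate) were seeded at 1.0 × 10⁵/well, grown 17 h, then given 5 µM compound (DMSO ≤0.5%) for 10–120 min. Cells were washed in cold PBS and lysed in 0.1% Triton X-100. Total glutathione was measured by DTNB/NADPH/GSH reductase recycling (A412 kinetic, 2 min) and normalized to Bradford protein. Residual GSH is expressed as % of untreated cells; time to 50% loss is reported; triplicates.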

Data set [4] has as its target T1, Multidrug resistance-associated protein 1. Description: Inhibition of MRP1 expressed in hamster BHK21 cells assessed as reduction of GSH efflux at 5 uM after up to 120 mins. The data set is classed as cell-based. The following applies: bhk-21, 2 h. Put shortly: as §2

T1 sequence (P33527 whole entry): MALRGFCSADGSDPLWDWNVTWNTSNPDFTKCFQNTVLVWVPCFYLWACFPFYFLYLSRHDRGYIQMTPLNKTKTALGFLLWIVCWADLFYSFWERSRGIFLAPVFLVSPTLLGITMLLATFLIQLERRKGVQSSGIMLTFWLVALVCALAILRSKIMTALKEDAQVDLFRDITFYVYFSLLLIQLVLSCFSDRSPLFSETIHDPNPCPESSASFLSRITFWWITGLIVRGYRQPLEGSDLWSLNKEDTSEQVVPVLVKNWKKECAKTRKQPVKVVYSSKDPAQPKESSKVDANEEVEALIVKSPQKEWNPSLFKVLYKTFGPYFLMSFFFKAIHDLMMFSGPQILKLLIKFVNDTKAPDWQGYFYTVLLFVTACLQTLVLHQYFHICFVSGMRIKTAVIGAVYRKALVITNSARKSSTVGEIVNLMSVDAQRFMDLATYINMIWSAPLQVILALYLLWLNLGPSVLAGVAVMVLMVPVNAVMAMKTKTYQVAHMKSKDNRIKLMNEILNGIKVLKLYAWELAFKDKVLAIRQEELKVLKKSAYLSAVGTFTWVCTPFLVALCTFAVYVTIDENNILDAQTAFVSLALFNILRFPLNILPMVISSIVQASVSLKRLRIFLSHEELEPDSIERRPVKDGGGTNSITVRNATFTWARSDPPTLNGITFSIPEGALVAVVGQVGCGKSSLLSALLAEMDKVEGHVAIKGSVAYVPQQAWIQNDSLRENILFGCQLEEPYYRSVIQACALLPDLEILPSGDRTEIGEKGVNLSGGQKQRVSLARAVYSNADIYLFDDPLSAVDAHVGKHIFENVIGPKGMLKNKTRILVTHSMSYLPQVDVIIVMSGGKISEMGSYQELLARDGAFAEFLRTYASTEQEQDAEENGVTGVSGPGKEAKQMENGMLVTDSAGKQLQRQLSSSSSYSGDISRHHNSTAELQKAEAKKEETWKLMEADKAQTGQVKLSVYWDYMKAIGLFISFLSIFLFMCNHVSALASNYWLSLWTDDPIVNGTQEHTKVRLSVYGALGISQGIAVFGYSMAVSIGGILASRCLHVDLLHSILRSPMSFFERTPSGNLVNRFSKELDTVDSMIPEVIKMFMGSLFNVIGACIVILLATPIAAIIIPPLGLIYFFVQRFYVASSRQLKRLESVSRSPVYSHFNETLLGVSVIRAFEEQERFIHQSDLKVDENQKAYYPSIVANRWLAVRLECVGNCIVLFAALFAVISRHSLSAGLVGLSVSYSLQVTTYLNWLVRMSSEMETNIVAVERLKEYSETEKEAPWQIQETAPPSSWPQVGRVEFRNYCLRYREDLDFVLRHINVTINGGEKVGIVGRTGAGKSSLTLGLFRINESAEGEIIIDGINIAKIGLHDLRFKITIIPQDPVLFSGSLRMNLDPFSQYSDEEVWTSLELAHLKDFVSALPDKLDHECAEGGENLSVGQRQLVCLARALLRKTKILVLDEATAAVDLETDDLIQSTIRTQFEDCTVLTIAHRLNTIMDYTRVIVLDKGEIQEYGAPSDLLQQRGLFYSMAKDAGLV

On to `COc1ccc(C(C#N)(CCCN(C)Cc2cc(I)c(O)c(I)c2)C(C)C)cc1OC` (configuration not stated), for which the IC50 in data set [1] is 27.4 µM; in data set [2], 6.6 µM.
Consider `COc1ccc(C(C#N)(CCCN(C)CCCc2ccc(O)cc2)C(C)C)cc1OC` (configuration not stated), for which the IC50 in data set [1] was no less than 100 µM; in data set [2], 20.9 µM. In data set [3], the “inhibition (INH)” value is “Not Active”.
As for `COc1ccc(C(C#N)(CCCN(C)CCCc2ccc(O)c(I)c2)C(C)C)cc1OC` (configuration not stated), the IC50 in data set [1] is 9.4 µM; in data set [2] it was 9.3 µM.
Take `COc1ccc(C(C#N)(CCCN(C)CCCc2cc(I)c(O)c(I)c2)C(C)C)cc1OC` (configuration not stated): the IC50 in data set [1] amounted to 33.1 µM; in data set [2], 6 µM.
Regarding `COc1ccc(C(C#N)(CCCN(C)Cc2ccc(O)cc2)C(C)C)cc1OC` (configuration not stated), the IC50 in data set [1] came to 28.5 µM; in data set [2] it was 6.6 µM. For the same molecule, the “inhibition (INH)” value in data set [3] is on record as “Not Active”.
Regarding `COc1ccc(C(C#N)(CCCN(C)Cc2ccc(O)c(I)c2)C(C)C)cc1OC` (configuration not stated), the IC50 in data set [1] is 14.1 µM; in data set [2] it was 13 µM.
Take `COc1ccc(C(C#N)(CCCNCCc2ccc(O)cc2)C(C)C)cc1OC` (configuration not stated): the IC50 in data set [1] is no less than 100 µM; in data set [2], 38.1 µM.
In the same order, the values of `COc1ccc(C(C#N)(CCCNCCc2ccc(O)c(I)c2)C(C)C)cc1OC` (configuration not stated) are 14.2 µM and 0.78 µM.
For `COc1ccc(C(C#N)(CCCNCCc2cc(I)c(O)c(I)c2)C(C)C)cc1OC` (configuration not stated) the same measures were 13.8 µM and 1.96 µM.
Turning to `COc1ccc(CCN(C)CCCC(C#N)(c2ccc(OC)c(OC)c2)C(C)C)cc1` (configuration not stated), the IC50 in data set [1] came out at 33.6 µM; in data set [2], 17.2 µM. The “inhibition (INH)” value in data set [4] was “Not Active”.
On to `COc1ccc(CCN(C)CCCC(C#N)(c2ccc(OC)c(OC)c2)C(C)C)cc1I` (configuration not stated), for which the IC50 is 13 µM in data set [1] and 4.7 µM in data set [2]. The “inhibition (INH)” value in data set [4] is reported as “Not Active”.
For `COc1ccc(C(C#N)(CCCN(C)CCc2cc(I)c(OC)c(I)c2)C(C)C)cc1OC` (configuration not stated) the same measures were 8.9 µM, 1.7 µM and “Not Active”.
Turning to `COc1ccc(C(C#N)(CCCN(C)CCc2ccc(O)cc2)C(C)C)cc1OC` (configuration not stated), the IC50 turned out to be 55.9 µM in data set [1] and 11.7 µM in data set [2].
As to `COc1ccc(C(C#N)(CCCN(C)CCc2ccc(O)c(I)c2)C(C)C)cc1OC` (configuration not stated), the IC50 in data set [1] is 32.8 µM; in data set [2] it was 8.6 µM.
On to `COc1ccc(C(C#N)(CCCN(C)CCc2cc(I)c(O)c(I)c2)C(C)C)cc1OC` (configuration not stated), for which the IC50 in data set [1] turned out to be 54.7 µM; in data set [2], 1.1 µM.
In the same order, the values of `COc1ccc(CCN(C)CCCC(C#N)(c2ccc(OC)c(OC)c2)C(C)C)cc1OC` (configuration not stated) [VERAPAMIL] are no less than 100 µM and 10.6 µM.
